An excerpt weighted towards active compounds, which were near 2.8% of everything screened.
MC4R ag barr: activates human MC4R beta-arrestin recruitment. activation, % at 8.9 µM. U2OS MC4R beta-arrestin complementation, luminescence; percent of melanotan II response, DMSO zero. 360,000 tested, 0.98% active. P32245. AID 540308;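 active = activation above a per-plate cutoff, the mean activation of sample wells on that plate plus 3 SD, cut at about 8% in these data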
MC4R antagonist: blocks human MC4R cAMP signaling. P32245. MC4R-expressing cells, MTII-stimulated cAMP, LANCE TR-FRET. inhibition, % at 6.5 µM. 360,000 tested, 0.48% active. AID 540295;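 active = inhibition above its plate's cutoff, the mean of tested wells on that plate plus 3 SD, cut at about 29% in these data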
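Assay system: U2OS cells stably expressing human melanocortin 4 receptor (MC4R) / Dosing: 6.5 µM / Timing: compound 30 min, challenge 1 h, detection 1 h / Measured by: Eu-cAMP/anti-cAMP TR-FRET, emission 671 nm / Replicates: singlicate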
EBI2 block: antagonists of human EBI2 receptor | 360,000 tested, 0.81% active | inhibition, % at 5 µM | EBI2 beta-arrestin recruitment, luminescence, 7a,25-OHC stimulated; in the data active = inhibition above about 38%;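 note: enzyme fragment complementation signal reports receptor beta-arrestin coupling in cells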
HTR2A ag: activates the mouse 5-HT2A serotonin receptor; P35363; CHO-K1 mHTR2A beta-arrestin complementation, luminescence; percent of 30 µM serotonin response; activation, % at 7.6 µM; 360,000 tested, 0.66% active; AID 624169;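 active = activation above a run cutoff, the mean activation of all tested compounds plus 3 SD, cut at about 14% in these data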
Target sequence (P35363 whole entry, looked up): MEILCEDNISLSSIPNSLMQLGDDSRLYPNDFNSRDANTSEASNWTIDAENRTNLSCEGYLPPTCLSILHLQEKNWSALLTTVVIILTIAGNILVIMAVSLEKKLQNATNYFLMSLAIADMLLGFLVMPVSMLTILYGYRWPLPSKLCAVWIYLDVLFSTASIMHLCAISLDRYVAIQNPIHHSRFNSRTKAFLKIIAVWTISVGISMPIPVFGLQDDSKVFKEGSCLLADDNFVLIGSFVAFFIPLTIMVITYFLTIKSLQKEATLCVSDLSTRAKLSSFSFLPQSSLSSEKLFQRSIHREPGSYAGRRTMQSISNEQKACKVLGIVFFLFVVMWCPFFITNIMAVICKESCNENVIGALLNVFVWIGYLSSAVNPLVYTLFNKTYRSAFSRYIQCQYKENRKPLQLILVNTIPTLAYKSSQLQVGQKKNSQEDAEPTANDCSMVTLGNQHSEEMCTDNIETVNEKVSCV
Numbers stand for hits; 0 = inactive; - = no result shown.

SMILES	MC4R ag barr	MC4R antagonist	EBI2 block	HTR2A ag
N#CC1c2ccccc2-n2nncc2CN1Cc1cc(Cl)cc(Cl)c1 (stereo unspecified)	0	0	43	0
CCCCN=C[C@]12CCC(O)CC1(O)CCC1[C@@H]2CC[C@]2(C)[C@H](C3C=CC(=O)O3)CCC12O (stereo partly specified)	35	0	0	0
CC[C@H](C)C1OC(=O)[C@@H](C)[C@@H](CC)NC(=O)[C@H](C)N(C)C(=O)C(C)(C)C(=O)C(C)NC(=O)[C@H](Cc2ccc(OC)cc2)N(C)C(=O)[C@H](C(C)C)N(C)C(=O)CNC(=O)[C@H](CC(C)C)N(C)C(=O)CNC1=O (stereo partly specified)	-	-	0	21
O=C1NCN(c2ccccc2)C12CCN(C(c1cccc3ccccc13)c1nnnn1-c1ccc3c(c1)OCCO3)CC2 (stereo unspecified)	-	-	0	0
Fc1ccc(CCNCc2ccc(Cl)c(Cl)c2)cc1	8.7	0	0	0
CC1OC(OC2C(O)CC(OC3C(O)CC(OC4CCC5(C)C(CCC6C5CCC5(C)C(C7=CC(=O)OC7)C(O)CC65O)C4)OC3C)OC2C)CC(O)C1O (stereo unspecified)	27	0	0	0
COc1ccccc1NC(=O)c1cn(CCC#N)nc1-c1ccc(F)cc1	0	0	0	0
CC(=O)OC1CC(OC2C(O)CC(OC3C(O)CC(OC4CCC5(C)C(CCC6C5CCC5(C)C(C7=CC(=O)OC7)C(O)CC65O)C4)OC3C)OC2C)OC(C)C1OC1OC(CO)C(O)C(O)C1O (stereo unspecified)	15	0	0	0
FC(F)(F)c1cccc(NC2=NCCCS2)c1	0	0	0	0
CC(=O)OC1CC2(O)C3CCC4CC(O)CCC4(C)C3CCC2(C)C1C1=CC(=O)OC1 (stereo unspecified)	17	0	0	0
Cc1ccc(-c2nc3ccccc3c(=O)n2-c2nccs2)cc1	9.2	0	0	0
CCOc1cc2c(cc1OCC)-n1cccc1C(c1cccc([N+](=O)[O-])c1)NC2 (stereo unspecified)	0	0	0	0
CC1(C)CC(n2[nH]c(=O)c3c2NC(=O)CSC3c2ccccc2)CCO1 (stereo unspecified)	0	0	0	0
C[C@H]1O[C@@H](OC2CC[C@]3(C=O)[C@H]4CC[C@]5(C)[C@@H](C6=CC(=O)OC6)CC[C@]5(O)[C@@H]4CC[C@]3(O)C2)CC2OC(C)(C)OC21 (stereo partly specified)	40	0	0	0
Cc1ccsc1C(=O)C1CCCN(Cc2cccn2-c2ccccn2)C1 (stereo unspecified)	0	0	0	0
NS(=O)(=O)c1ccc(N2CCNCC2)cc1	0	0	0	0
COc1ccc(-c2ccc(OC)c(OC)c2OC)cc1	0	0	0	0
C[C@]1(O)CCC2C3CC[C@H]4C[C@@H](OC(=O)[C@@H](N)CCCCN)CC[C@]4(C)C3CC[C@@]21C (stereo partly specified)	0	0	0	0
COc1ccc2c(C)c(CC(=O)N3C[C@H]4C[C@@H](C3)c3cccc(=O)n3C4)c(=O)oc2c1C	0	0	0	0
C[C@]12CC[C@H]3[C@@H](CC[C@]4(O)C[C@@H](O)CC[C@]34C=O)[C@@]1(O)CC[C@@H]2C1=CC(=O)OC1	27	0	0	0
COC(=O)[C@@H]1[C@@H](C(=O)OC)C2(c3ccccc3-c3ccccc32)N(c2ccc(Cl)cc2)N1C#N	0	0	45	0
CCN1CCC(N(C)C2CCCCC2)CC1	0	0	0	0
COc1ccccc1N1CCN(CCc2c[nH]c3cc4c(cc23)OCO4)CC1	0	0	0	0
Nc1cccc2c1Cc1cc([N+](=O)[O-])ccc1-2	0	0	0	0
CCC1(CCC(C)C)C(=O)NC(=O)N(c2ccccc2)C1=O (stereo unspecified)	-	-	0	0
SMILES	MC4R ag barr	MC4R antagonist	EBI2 block	HTR2A ag
COC(=O)C1=C(c2c(C)noc2C)C[C@@H]2CC[C@H]1N2C(=O)N1CCOCC1	0	0	0	0
CC(O)CNc1ccc([N+](=O)[O-])c2cccnc12 (stereo unspecified)	0	0	0	0
CCOC(=O)[C@]12Cc3cc(Cl)ccc3[C@H]1N(C1CCCCC1)C(=O)c1ccccc12	-	-	76	0
CC12CCC3C(CCC4(O)CC(O)CCC34C=NO)C1(O)CCC2C1=COC(=O)C1 (stereo unspecified)	26	0	0	0
CC12CCC3C(CCC4(O)CC(O)CCC34C=O)C1(O)CCC2C1=CC(=O)OC1 (stereo unspecified)	21	0	0	0
O=C1/C(=C/c2ccccc2)C[C@@]2(O)[C@H]3Cc4ccc(O)c5c4[C@@]2(CCN3CC2CC2)C1O5 (stereo partly specified)	0	0	55	0
Cc1cc2c(C(C)C)c(O)c(O)c(C=O)c2c(O)c1-c1c(C)cc2c(C(C)C)c(O)c(O)c(C=O)c2c1O	9.5	0	0	0
COc1ccc(C(c2ccc(OC)cc2)C(Cl)(Cl)Cl)cc1	0	0	0	0
O=C(CCc1ccccc1)N1Cc2cc(N3CCCCC3)ccc2-n2nncc2C1	-	-	0	0
COc1cc(CNCCc2c[nH]c3ccccc23)cc(OC)c1OC	0	0	0	0
COC1CCC(OC2CC(C3(C)CCC4(CC(O)C(C)C(C(C)/C=C(\C)C(=O)C(C)CC(C)C(=O)O)O4)O3)OC3(OC(C4OC(O)(CO)C(C)CC4C)CC3C)C2C)OC1C (stereo unspecified)	19	0	0	0
C[C@]12CCC3C(CCC4=CC(O)CC[C@@]43/C=N/O)C1(O)CCC2C1=CC(=O)OC1 (stereo partly specified)	39	0	0	0
Cc1nn(Cc2ccccc2)c(C)c1C(=O)NCc1ccccc1F	0	0	0	0
Cc1cc(C=C2C(=O)NC(=S)NC2=O)c(C)n1-c1ccc2c(c1)OCO2	0	0	0	16
COc1ccc(O)c2c(=O)c3c(OC)cc4c(c3oc12)C1C=COC1O4 (stereo unspecified)	0	0	53	0
C[C@@H]1O[C@@H](O[C@H]2C[C@@H](O)[C@]3(CO)[C@H]4[C@H](O)C[C@]5(C)[C@@H](C6=CC(=O)OC6)CC[C@]5(O)[C@@H]4CC[C@]3(O)C2)[C@H](O)[C@H](O)[C@H]1O	35	0	0	0
O=c1[nH]c2ccccc2n1C1CCN(C(c2ccccc2)c2nnnn2-c2ccc3c(c2)OCCO3)CC1 (stereo unspecified)	-	-	0	0
